From ChEMBL document CHEMBL1275249, “Meropenem dosing in critically ill patients with sepsis receiving high-volume continuous venovenous hemofiltration” (Antimicrob Agents Chemother, 2010)
Values after ≈ are worked out from the molar mass of the structure shown.

Legend:
[1] = Cmax in critically ill patient with sepsis at […], iv administered every 8 hrs by HPLC method; type: ADME, organism-based; parameters: route intravenous; conditions: human, in vivo
Method in brief: (§1)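 Meropenem 1,000 mg as reconstituted IV bolus via central venous catheter every 8 h in septic ICU patients on CVVHF. Plasma sampled predose and at 15–480 min, plus 0–8 h urine. Levels measured by validated C18 HPLC-UV at 298 nm with ertapenem internal standard. Noncompartmental analysis used linear trapezoidal AUC0-8 and AUMC, and λz from 2–8 h log-linear regression.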

[2] = Renal clearance in critically ill patient with sepsis at […], iv administered every 8 hrs by HPLC method; type: ADME, organism-based, Kidney; parameters: route intravenous; conditions: human, in vivo, read-out: CL_renal (converted); method in brief: as §1
[3] = system: Homo sapiens; test: Clearance not mediated by CVVHF in critically ill patient with sepsis at […], iv administered every 8 hrs by HPLC method; type: ADME, organism-based; parameters: route intravenous; conditions: in vivo
[4] = system: Homo sapiens; test: Hemofiltration clearance in critically ill patient with sepsis receiving high-volume continuous venovenous hemofiltration at […], iv administered every 8 hrs by HPLC method; type: ADME, organism-based; parameters: route intravenous; conditions: in vivo
Method in brief: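 Same 1,000 mg q8h IV bolus regimen on CVVHF. Filter was changed if it was over 3 h old at the start of sampling. Pre- and postfilter blood and ultrafiltrate were collected at matched times over 0–480 min, and all ultrafiltrate was collected for the interval. Concentrations were measured by HPLC-UV. CVVHF clearance = ultrafiltrate amount/AUC0-8; […].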

[5] = system: Homo sapiens; test: Ultrafiltration flow rate in critically ill patient with sepsis receiving high-volume continuous venovenous hemofiltration at […], iv administered every 8 hrs by HPLC method; type: ADME, organism-based; parameters: route intravenous; conditions: in vivo
[6] = system: Burkholderia pseudomallei; test: Antimicrobial activity against Burkholderia pseudomallei; type: functional
[7] = organism: Homo sapiens; test: Plasma protein binding in patient with acute kidney injury; type: ADME, organism-based
[8] = fT>MIC in patient with acute kidney injury infected with Burkholderia pseudomallei; type: functional
Method in brief: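 Ten critically ill septic patients with AKI on high-volume CVVHF received meropenem 1,000 mg every 8 h as a central-venous bolus. Plasma was assayed by HPLC-UV at 298 nm with an ertapenem internal standard. Concentration-time data were compared with an MIC of 4 mg/liter.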

`C[C@@H](O)[C@H]1C(=O)N2C(C(=O)O)=C(S[C@@H]3CN[C@H](C(=O)N(C)C)C3)[C@H](C)[C@H]12` [MEROPENEM] showed a Cmax [1] of 56.6 µg/mL, a CL renal at 8 h [2] of 0.0833 mL/min and a CL [3] of 2.4 L/h. It also gave a CL [4] of 3.5 L/h, an Activity [5] of 4.4 L/h and an MIC90 [6] of 4 µg/mL (≈ 10.4 µM). The Activity [7] was 2% and the “fT>MIC” value [8] was 40%.
